# Assay results published in ChEMBL document CHEMBL3804761, “Synthesis of a stable and orally bioavailable englerin analogue” (Bioorg Med Chem Lett, 2016).
# What was measured:
# Assay type in all cases: functional
# SR = experiment: Growth inhibition of human SR cells incubated for 48 hrs by sulforhodamine B assay; conditions: for TGI: read-out: pTGI (converted)
# Procedure, shortened: (§1)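 Tested in the standard NCI 60-cell-line protocol with two-day drug exposure and a sulforhodamine B endpoint. Compounds were first screened at a single final concentration of 10 µM, reported as growth percent. They were then run as five 10-fold dilutions starting from a high concentration of 100 µM to give dose-response curves.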
# [1] = Growth inhibition of human UACC62 cells assessed as cell growth at 10 uM incubated for 48 hrs by sulforhodamine B assay relative to control; conditions: UACC-62, 48 h, read-out: Activity
# Procedure, shortened: (§2)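 NCI 60-cell line standard protocol, one-dose screen: single final concentration 10 µM, 2-day drug exposure, sulforhodamine B (SRB) endpoint; read-out is growth percent relative to untreated control.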
# [2] = Growth inhibition of human OVCAR4 cells incubated for 48 hrs by sulforhodamine B assay; conditions: OVCAR-4, 48 h; for TGI: read-out: pTGI (converted)
# Procedure, shortened: (§3)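 NCI 60-cell-line panel, standard protocol. Cells exposed to compound for two days, growth read by sulforhodamine B staining. Tested at five 10-fold dilutions, top concentration 100 µM, to give dose-response curves.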
# SK-MEL-2 = experiment: Growth inhibition of human SK-MEL-2 cells incubated for 48 hrs by sulforhodamine B assay; conditions: SK-MEL-2, 48 h; for TGI: read-out: pTGI (converted); procedure, shortened: as §3
# SK-MEL-28 = experiment: Growth inhibition of human SK-MEL-28 cells assessed as cell growth at 10 uM incubated for 48 hrs by sulforhodamine B assay relative to control; conditions: SK-MEL-28, 48 h, read-out: Activity
# Procedure, shortened: (§4)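 Run in the standard NCI 60-cell-line screen. Cells were exposed to drug for two days, and the read-out was sulforhodamine B staining. Compound was tested at a single final concentration of 10 µM in every line, and results are reported as growth percent.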
# [3] = Growth inhibition of human RPMI8226 cells incubated for 48 hrs by sulforhodamine B assay; conditions: RPMI-8226, 48 h; for CC50: read-out: pLC50 (the source's name) (converted); for TGI: read-out: pTGI (converted); procedure, shortened: as §3
# [4] = Growth inhibition of human HL-60(TB) cells assessed as cell growth at 10 uM incubated for 48 hrs by sulforhodamine B assay relative to control; conditions: HL-60, 48 h, read-out: Activity
# Procedure, shortened: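 Single-dose screen in the NCI 60-cell-line panel at one final concentration of 10 µM. Two-day drug exposure with a sulforhodamine B endpoint. Values are growth percent for each cell line.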
# [5] = Growth inhibition of human OVCAR5 cells assessed as cell growth at 10 uM incubated for 48 hrs by sulforhodamine B assay relative to control; conditions: OVCAR-5, 48 h, read-out: Activity; procedure, shortened: as §4
# [6] = Growth inhibition of human Hs 578T cells assessed as cell growth at 10 uM incubated for 48 hrs by sulforhodamine B assay relative to control; conditions: read-out: Activity
# [7] = Growth inhibition of human SNB75 cells assessed as cell growth at 10 uM incubated for 48 hrs by sulforhodamine B assay relative to control; conditions: SNB-75, 48 h, read-out: Activity; procedure, shortened: as §4
# NCI/ADR-RES [8] = experiment: Growth inhibition of human NCI/ADR-RES cells assessed as cell growth at 10 uM incubated for 48 hrs by sulforhodamine B assay relative to control; conditions: read-out: Activity; procedure, shortened: as §4
# [9] = Growth inhibition of human SF268 cells incubated for 48 hrs by sulforhodamine B assay; conditions: SF-268, 48 h; for TGI: read-out: pTGI (converted); procedure, shortened: as §3
# [10] = Growth inhibition of human HCT116 cells assessed as cell growth at 10 uM incubated for 48 hrs by sulforhodamine B assay relative to control; conditions: HCT-116, 48 h, read-out: Activity; procedure, shortened: as §4
# NCI-H23 = experiment: Growth inhibition of human NCI-H23 cells assessed as cell growth at 10 uM incubated for 48 hrs by sulforhodamine B assay relative to control; conditions: NCI-H23, 48 h, read-out: Activity; procedure, shortened: as §4
# NCI/ADR-RES [11] = experiment: Growth inhibition of human NCI/ADR-RES cells incubated for 48 hrs by sulforhodamine B assay; conditions: for TGI: read-out: pTGI (converted); procedure, shortened: as §3
# SK-MEL-5 = experiment: Growth inhibition of human SK-MEL-5 cells assessed as cell growth at 10 uM incubated for 48 hrs by sulforhodamine B assay relative to control; conditions: SK-MEL-5, 48 h, read-out: Activity; procedure, shortened: as §4
# MDA-MB-468 = experiment: Growth inhibition of human MDA-MB-468 cells incubated for 48 hrs by sulforhodamine B assay; conditions: MDA-MB-468, 48 h; for CC50: read-out: pLC50 (the source's name) (converted); for TGI: read-out: pTGI (converted); procedure, shortened: as §3
# [12] = Growth inhibition of human HL-60(TB) cells incubated for 48 hrs by sulforhodamine B assay; conditions: HL-60, 48 h; for CC50: read-out: pLC50 (the source's name) (converted); for TGI: read-out: pTGI (converted); procedure, shortened: as §3
# NCI-H460 = experiment: Growth inhibition of human NCI-H460 cells incubated for 48 hrs by sulforhodamine B assay; conditions: NCI-H460, 48 h; for CC50: read-out: pLC50 (the source's name) (converted); for TGI: read-out: pTGI (converted); procedure, shortened: as §3
# [13] = Growth inhibition of human UACC257 cells assessed as cell growth at 10 uM incubated for 48 hrs by sulforhodamine B assay relative to control; conditions: UACC-257, 48 h, read-out: Activity; procedure, shortened: as §2
# [14] = Growth inhibition of human SNB75 cells incubated for 48 hrs by sulforhodamine B assay; conditions: SNB-75, 48 h; for TGI: read-out: pTGI (converted); procedure, shortened: as §1
# M14 = experiment: Growth inhibition of human M14 cells incubated for 48 hrs by sulforhodamine B assay; conditions: M14, 48 h; for TGI: read-out: pTGI (converted); procedure, shortened: as §3
# SN12C = experiment: Growth inhibition of human SN12C cells assessed as cell growth at 10 uM incubated for 48 hrs by sulforhodamine B assay relative to control; conditions: read-out: Activity; procedure, shortened: as §4
# [15] = Growth inhibition of human RXF393 cells assessed as cell growth at 10 uM incubated for 48 hrs by sulforhodamine B assay relative to control; conditions: RXF 393, 48 h, read-out: Activity; procedure, shortened: as §4
# [16] = Growth inhibition of human BT549 cells incubated for 48 hrs by sulforhodamine B assay; conditions: BT-549, 48 h; for CC50: read-out: pLC50 (the source's name) (converted); for TGI: read-out: pTGI (converted); procedure, shortened: as §3
# KM12 = experiment: Growth inhibition of human KM12 cells assessed as cell growth at 10 uM incubated for 48 hrs by sulforhodamine B assay relative to control; conditions: KM12, 48 h, read-out: Activity; procedure, shortened: as §4
# [17] = Growth inhibition of human IGROV1 cells assessed as cell growth at 10 uM incubated for 48 hrs by sulforhodamine B assay relative to control; conditions: IGROV-1, 48 h, read-out: Activity; procedure, shortened: as §4
# T47D = experiment: Growth inhibition of human T47D cells incubated for 48 hrs by sulforhodamine B assay; conditions: for CC50: read-out: pLC50 (the source's name) (converted); for TGI: read-out: pTGI (converted); procedure, shortened: as §1
# NCI-H522 = experiment: Growth inhibition of human NCI-H522 cells assessed as cell growth at 10 uM incubated for 48 hrs by sulforhodamine B assay relative to control; conditions: NCI-H522, 48 h, read-out: Activity; procedure, shortened: as §4
smiles,measurement,setting,value
CC(C)[C@@]12C[C@@H](NC(=O)CO)[C@@](C)(O1)[C@@H]1CC[C@@H](C)[C@H]1[C@@H]2OC(=O)/C=C/C1CCCCC1,GI50,SR,> 44.7 µM
same,LC50,SR,> 44.7 µM
same,TGI,SR,> 44.7 µM
same,growth at 10 µM,[1],101%
same,GI50,[2],> 44.7 µM
same,LC50 (concentration killing 50% of cells),[2],> 44.7 µM
same,TGI,[2],> 44.7 µM
same,GI50,SK-MEL-2,> 44.7 µM
same,LC50,SK-MEL-2,> 44.7 µM
same,TGI,SK-MEL-2,> 44.7 µM
same,growth at 10 µM,SK-MEL-28,98.9%
same,GI50,[3],> 44.7 µM
same,CC50,[3],> 44.7 µM
same,TGI,[3],> 44.7 µM
same,growth at 10 µM,[4],111%
same,growth at 10 µM,[5],92.6%
same,growth at 10 µM,[6],73%
same,growth at 10 µM,[7],86.1%
same,growth at 10 µM,NCI/ADR-RES [8],94.8%
same,GI50,[9],> 44.7 µM
same,"LC50 (lethal concentration, 50% net cell kill)",[9],> 44.7 µM
same,TGI,[9],> 44.7 µM
same,growth at 10 µM,[10],103%
same,growth at 10 µM,NCI-H23,99.4%
same,GI50,NCI/ADR-RES [11],40.7 µM
same,LC50,NCI/ADR-RES [11],> 44.7 µM
same,TGI,NCI/ADR-RES [11],> 44.7 µM
same,growth at 10 µM,SK-MEL-5,99.3%
same,GI50,MDA-MB-468,> 44.7 µM
same,CC50,MDA-MB-468,> 44.7 µM
same,TGI,MDA-MB-468,> 44.7 µM
same,GI50,[12],> 44.7 µM
same,CC50,[12],> 44.7 µM
same,TGI,[12],> 44.7 µM
same,GI50,NCI-H460,> 44.7 µM
same,CC50,NCI-H460,> 44.7 µM
same,TGI,NCI-H460,> 44.7 µM
same,growth at 10 µM,[13],98.2%
same,GI50,[14],> 44.7 µM
same,LC50,[14],> 44.7 µM
same,TGI,[14],> 44.7 µM
same,GI50,M14,> 44.7 µM
same,LC50,M14,> 44.7 µM
same,TGI,M14,> 44.7 µM
same,growth at 10 µM,SN12C,86.7%
same,growth at 10 µM,[15],95.4%
same,GI50,[16],> 44.7 µM
same,CC50,[16],> 44.7 µM
same,TGI,[16],> 44.7 µM
same,growth at 10 µM,KM12,104%
same,growth at 10 µM,[17],103%
same,GI50,T47D,> 44.7 µM
same,CC50,T47D,> 44.7 µM
same,TGI,T47D,> 44.7 µM
same,growth at 10 µM,NCI-H522,88.8%
CC(C)[C@@]12C[C@@H](NC(=O)CF)[C@@](C)(O1)[C@@H]1CC[C@@H](C)[C@H]1[C@@H]2OC(=O)/C=C/c1ccccc1,growth at 10 µM,[1],99.6%
same,growth at 10 µM,SK-MEL-28,110%
same,growth at 10 µM,[4],105%
same,growth at 10 µM,[5],102%
same,growth at 10 µM,[6],92.6%
same,growth at 10 µM,[7],87.9%
same,growth at 10 µM,NCI/ADR-RES [8],98.5%
same,growth at 10 µM,[10],87.4%
same,growth at 10 µM,NCI-H23,102%
same,growth at 10 µM,SK-MEL-5,110%
same,growth at 10 µM,[13],105%
same,growth at 10 µM,SN12C,103%
same,growth at 10 µM,KM12,104%
same,growth at 10 µM,[17],103%
same,growth at 10 µM,NCI-H522,103%
C/C(=C\C(=O)O[C@H]1[C@@H]2[C@H](C)CC[C@H]2[C@]2(C)O[C@@]1(C(C)C)C[C@H]2NC(=O)CO)c1ccccc1,GI50,SR,26.3 µM
same,LC50,SR,> 100 µM
same,TGI,SR,74.1 µM
same,growth at 10 µM,[1],102%
same,GI50,[2],35.5 µM
same,LC50 (concentration killing 50% of cells),[2],> 100 µM
same,TGI,[2],> 100 µM
same,GI50,SK-MEL-2,31.6 µM
same,LC50,SK-MEL-2,> 100 µM
same,TGI,SK-MEL-2,> 100 µM
same,growth at 10 µM,SK-MEL-28,118%
same,GI50,[3],19.5 µM
same,CC50,[3],> 100 µM
same,TGI,[3],56.2 µM
same,growth at 10 µM,[5],119%
same,growth at 10 µM,[6],-8.92%
same,growth at 10 µM,[7],102%
same,growth at 10 µM,NCI/ADR-RES [8],72.2%
same,GI50,[9],26.9 µM
same,"LC50 (lethal concentration, 50% net cell kill)",[9],> 100 µM
same,TGI,[9],> 100 µM
same,growth at 10 µM,[10],101%
same,growth at 10 µM,NCI-H23,97.7%
same,GI50,NCI/ADR-RES [11],7.94 µM
same,LC50,NCI/ADR-RES [11],> 100 µM
same,TGI,NCI/ADR-RES [11],69.2 µM
same,growth at 10 µM,SK-MEL-5,101%
same,GI50,MDA-MB-468,28.8 µM
same,CC50,MDA-MB-468,> 100 µM
same,TGI,MDA-MB-468,> 100 µM
same,GI50,[12],17.8 µM
same,CC50,[12],> 100 µM
same,TGI,[12],61.7 µM
same,GI50,NCI-H460,38 µM
same,CC50,NCI-H460,> 100 µM
same,TGI,NCI-H460,> 100 µM
same,growth at 10 µM,[13],92.4%
same,GI50,[14],12.3 µM
same,LC50,[14],> 100 µM
same,TGI,[14],> 100 µM
same,GI50,M14,44.7 µM
same,LC50,M14,> 100 µM
same,TGI,M14,> 100 µM
same,growth at 10 µM,SN12C,84.6%
same,growth at 10 µM,[15],73.5%
same,GI50,[16],22.4 µM
same,CC50,[16],> 100 µM
same,TGI,[16],69.2 µM
same,growth at 10 µM,KM12,112%
same,growth at 10 µM,[17],104%
same,GI50,T47D,20.4 µM
same,CC50,T47D,> 100 µM
same,TGI,T47D,> 100 µM
same,growth at 10 µM,NCI-H522,92.5%
